Legend:
[1] = system: peripheral CD4+ T cells of the 1B6 transgenic mouse; test: Proliferation of naive ex-vivo 1B6 TCR transgenic T cells; type: cell-based; details: LNCs from 1B6 TCR transgenic mouse, [3H]thymidine added after 48 h; Fig. 1
Procedure, shortened: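 Lymph node cells from a 1B6 TCR transgenic mouse were stimulated in culture with different peptide ligands. Per the general proliferation method, cultures were run in triplicate. After 48 h, [3H]thymidine (1 μCi/well) was added for the final 16 h before harvest. Incorporation was read by scintillation counting.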

[2] = system: CD4+ 1B6 Rag2−/− T cell lines; test: Cytokine ELISA on 1B6 T cell lines; type: cell-based, mouse; details: supernatants after 40 h, Fig. 3
I-A^s = biological target: T1, I-A^s (Mus musculus, UniProt P06345+P14437); details: binding to I-A^s relative to W144 (1.0); cited from earlier work
T1 sequence (P14437 1-233): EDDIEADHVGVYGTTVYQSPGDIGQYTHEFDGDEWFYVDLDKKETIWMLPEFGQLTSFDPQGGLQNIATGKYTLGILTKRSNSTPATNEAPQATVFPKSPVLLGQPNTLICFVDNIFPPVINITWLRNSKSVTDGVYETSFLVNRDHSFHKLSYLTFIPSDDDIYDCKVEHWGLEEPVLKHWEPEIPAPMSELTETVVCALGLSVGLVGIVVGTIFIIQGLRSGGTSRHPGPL
T1 sequence (P06345 28-263): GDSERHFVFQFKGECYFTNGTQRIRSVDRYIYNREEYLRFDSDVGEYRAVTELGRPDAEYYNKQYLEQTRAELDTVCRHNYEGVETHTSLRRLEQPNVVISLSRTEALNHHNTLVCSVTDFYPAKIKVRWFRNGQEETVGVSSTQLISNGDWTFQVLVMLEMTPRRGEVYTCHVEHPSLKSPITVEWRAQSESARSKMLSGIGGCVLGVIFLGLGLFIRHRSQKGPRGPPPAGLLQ

Q1.1B6 T cell clone = details: representative experiment; cited from earlier work

Sequence | Stimulatory potential for proliferation (hierarchy of response) [1] | Secretion of IL-2 by desensitized cells [2] | Relative MHC binding (I-A^s) | Cytokine IL-4 (Q1.1B6 T cell clone) | Cytokine TNF-α (Q1.1B6 T cell clone) | Cytokine IFN-γ (Q1.1B6 T cell clone) | Cytokine IL-2 (Q1.1B6 T cell clone)
HSLGKLLGHPDKF [Ligand L144] | superagonist ligand | selectively blunted | 0.8 | 390 pg/mL | 420 pg/mL | – | –
HSLGKQLGHPDKF [Ligand Q144] | agonist | – | 0.6 | 200 pg/mL | <50 pg/mL | 9,052 pg/ml | <50 pg/mL
HSLGKWLGHPDKF [Ligand W144, reference compound] | weaker ligand | – | 1.0 | <50 pg/mL | <50 pg/mL | 420 pg/mL | <50 pg/mL

— paper PMC2194103 (The Journal of Experimental Medicine, 2002)
